Measurements published in ChEMBL document CHEMBL1150419, “Structure-activity relationships of a peptide inhibitor of the human FcRn:human IgG interaction” (Bioorg Med Chem, 2008).
Square brackets hold non-standard residues; d marks the D form. Peptide text beside a SMILES is read from it. Dap = NC[C@H](N)C(=O)O

Target: T1, IgG receptor FcRn large subunit p51 (Homo sapiens, UniProt P55899)
Assay: Inhibition of human IgG binding to soluble human FcRn by ELISA
In short: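 Biotinylated soluble human FcRn immobilized on neutravidin plates, incubated with hIgG (3 nM, constant) and peptide at varying concentrations for 2 h at 37 °C. After washing, bound hIgG detected with peroxidase-conjugated hIgG-specific Fab fragments.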

T1 sequence (P55899 whole entry): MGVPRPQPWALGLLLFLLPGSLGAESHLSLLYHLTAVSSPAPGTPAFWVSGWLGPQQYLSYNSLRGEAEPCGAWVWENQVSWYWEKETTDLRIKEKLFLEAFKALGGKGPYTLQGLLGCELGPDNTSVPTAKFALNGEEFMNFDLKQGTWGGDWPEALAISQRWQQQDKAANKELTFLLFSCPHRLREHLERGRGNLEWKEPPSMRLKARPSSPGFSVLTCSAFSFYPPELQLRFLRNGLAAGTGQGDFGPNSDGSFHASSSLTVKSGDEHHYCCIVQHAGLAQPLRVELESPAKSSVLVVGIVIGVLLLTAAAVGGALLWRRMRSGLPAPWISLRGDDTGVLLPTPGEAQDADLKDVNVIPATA

| Compound | IC50 |
| --- | --- |
| CC(C)C[C@@H](C(=O)N[C@@H](Cc1ccc(O)cc1)C(=O)N1CCC[C@H]1C(=O)N[C@@H](CS)C(=O)O)N1CC[C@H](NC(=O)CNC(=O)[C@H](Cc2ccccc2)NC(=O)[C@H](Cc2cnc[nH]2)NC(=O)CNC(=O)[C@@H](NC(=O)[C@@H](NC(=O)[C@H](Cc2ccccc2)NC(=O)[C@@H](N)CCCNC(=N)N)C(C)(C)S)[C@@H](C)O)C1=O | 19 µM |
| CC(C)C[C@H](NC(=O)Cc1cccc(NC(=O)[C@H](Cc2ccccc2)NC(=O)[C@H](Cc2cnc[nH]2)NC(=O)CNC(=O)[C@@H](NC(=O)[C@@H](NC(=O)[C@H](Cc2ccccc2)NC(=O)[C@@H](N)CCCN=C(N)N)C(C)(C)S)[C@@H](C)O)c1)C(=O)N[C@@H](Cc1ccc(O)cc1)C(=O)N1CCC[C@H]1C(=O)N[C@@H](CS)C(=O)O | 14 µM |
| CC(C)C[C@H](NC(=O)c1ccc(CNC(=O)[C@H](Cc2ccccc2)NC(=O)[C@H](Cc2cnc[nH]2)NC(=O)CNC(=O)[C@@H](NC(=O)[C@@H](NC(=O)[C@H](Cc2ccccc2)NC(=O)[C@@H](N)CCCNC(=N)N)C(C)(C)S)[C@@H](C)O)cc1)C(=O)N[C@@H](Cc1ccc(O)cc1)C(=O)N1CCC[C@H]1C(=O)N[C@@H](CS)C(=O)O | > 125 µM |
| CC(C)C[C@H](NC(=O)Cc1ccc(NC(=O)[C@H](Cc2ccccc2)NC(=O)[C@H](Cc2cnc[nH]2)NC(=O)CNC(=O)[C@@H](NC(=O)[C@@H](NC(=O)[C@H](Cc2ccccc2)NC(=O)[C@@H](N)CCCN=C(N)N)C(C)(C)S)[C@@H](C)O)cc1)C(=O)N[C@@H](Cc1ccc(O)cc1)C(=O)N1CCC[C@H]1C(=O)N[C@@H](CS)C(=O)O | > 125 µM |
| CC(C)C[C@H](NC(=O)[C@H]1CSC2C[C@@H](NC(=O)[C@H](Cc3ccccc3)NC(=O)[C@H](Cc3cnc[nH]3)NC(=O)CNC(=O)[C@@H](NC(=O)[C@H](NC(=O)[C@H](Cc3ccccc3)NC(=O)[C@@H](N)CCCNC(=N)N)C(C)(C)S)[C@@H](C)O)C(=O)N21)C(=O)N[C@@H](Cc1ccc(O)cc1)C(=O)N1CCC[C@H]1C(=O)N[C@@H](CS)C(=O)O (some centres not stated) | 23 µM |
| CC(C)C[C@H](NC(=O)c1cccc(CNC(=O)[C@H](Cc2ccccc2)NC(=O)[C@H](Cc2cnc[nH]2)NC(=O)CNC(=O)[C@@H](NC(=O)[C@@H](NC(=O)[C@H](Cc2ccccc2)NC(=O)[C@@H](N)CCCN=C(N)N)C(C)(C)S)[C@@H](C)O)c1)C(=O)N[C@@H](Cc1ccc(O)cc1)C(=O)N1CCC[C@H]1C(=O)N[C@@H](CS)C(=O)O | 57 µM |
| CC(C)C[C@H](NC(=O)[C@H]1CS[C@@H]2CC[C@@H](NC(=O)[C@H](Cc3ccccc3)NC(=O)[C@H](Cc3cnc[nH]3)NC(=O)CNC(=O)[C@@H](NC(=O)[C@H](NC(=O)[C@H](Cc3ccccc3)NC(=O)[C@@H](N)CCCN=C(N)N)C(C)(C)S)[C@@H](C)O)C(=O)N12)C(=O)N[C@@H](Cc1ccc(O)cc1)C(=O)N1CCC[C@H]1C(=O)N[C@@H](CS)C(=O)O | 2.2 µM |

Second part, the compound after the results:

| IC50 | Compound |
| --- | --- |
| 32 µM | CC(C)C[C@H](NC(=O)CNC(=O)CNC(=O)[C@H](Cc1ccccc1)NC(=O)[C@H](Cc1cnc[nH]1)NC(=O)CNC(=O)[C@@H](NC(=O)[C@H](CC(=O)O)NC(=O)[C@H](Cc1ccccc1)NC(=O)[C@H](CCCN=C(N)N)NC(=O)[C@@H](N)CCC(N)=O)[C@@H](C)O)C(=O)N[C@@H](Cc1ccc(O)cc1)C(=O)N1CCC[C@H]1C(=O)N[C@@H](CN)C(=O)N[C@@H](CC(N)=O)C(=O)NCC(=O)N1CCC[C@H]1C(=O)O |
| 120 µM | CC(C)C[C@H](NC(=O)CNC(=O)CNC(=O)[C@H](Cc1ccccc1)NC(=O)[C@H](Cc1cnc[nH]1)NC(=O)CNC(=O)[C@@H](NC(=O)[C@H](CN)NC(=O)[C@H](Cc1ccccc1)NC(=O)[C@H](CCCNC(=N)N)NC(=O)[C@@H](N)CCC(N)=O)[C@@H](C)O)C(=O)N[C@@H](Cc1ccc(O)cc1)C(=O)N1CCC[C@H]1C(=O)N[C@@H](CC(=O)O)C(=O)N[C@@H](CC(N)=O)C(=O)NCC(=O)N1CCC[C@H]1C(=O)O |
| 30 µM | CC(C)C[C@H](NC(=O)CNC(=O)CNC(=O)[C@H](Cc1ccccc1)NC(=O)[C@H](Cc1cnc[nH]1)NC(=O)CNC(=O)[C@@H](NC(=O)[C@H](CCCN)NC(=O)[C@H](Cc1ccccc1)NC(=O)[C@H](CCCNC(=N)N)NC(=O)[C@@H](N)CCC(N)=O)[C@@H](C)O)C(=O)N[C@@H](Cc1ccc(O)cc1)C(=O)N1CCC[C@H]1C(=O)N[C@@H](CCC(=O)O)C(=O)N[C@@H](CC(N)=O)C(=O)NCC(=O)N1CCC[C@H]1C(=O)O |
| 120 µM | CC(C)C[C@H](NC(=O)CNC(=O)CNC(=O)[C@H](Cc1ccccc1)NC(=O)[C@H](Cc1cnc[nH]1)NC(=O)CNC(=O)[C@@H](NC(=O)[C@H](CCCN)NC(=O)[C@H](Cc1ccccc1)NC(=O)[C@H](CCCNC(=N)N)NC(=O)[C@@H](N)CCC(N)=O)[C@@H](C)O)C(=O)N[C@@H](Cc1ccc(O)cc1)C(=O)N1CCC[C@H]1C(=O)N[C@@H](CC(=O)O)C(=O)N[C@@H](CC(N)=O)C(=O)NCC(=O)N1CCC[C@H]1C(=O)O |
| 60 µM | CC(C)C[C@H](NC(=O)CNC(=O)CNC(=O)[C@H](Cc1ccccc1)NC(=O)[C@H](Cc1cnc[nH]1)NC(=O)CNC(=O)[C@@H](NC(=O)[C@H](CCCCN)NC(=O)[C@H](Cc1ccccc1)NC(=O)[C@H](CCCNC(=N)N)NC(=O)[C@@H](N)CCC(N)=O)[C@@H](C)O)C(=O)N[C@@H](Cc1ccc(O)cc1)C(=O)N1CCC[C@H]1C(=O)N[C@@H](CC(=O)O)C(=O)N[C@@H](CC(N)=O)C(=O)NCC(=O)N1CCC[C@H]1C(=O)O |
| > 125 µM | CC(C)C[C@H](NC(=O)CNC(=O)CNC(=O)[C@H](Cc1ccccc1)NC(=O)[C@H](Cc1cnc[nH]1)NC(=O)CNC(=O)[C@@H](NC(=O)[C@H](CN)NC(=O)[C@H](Cc1ccccc1)NC(=O)[C@H](CCCN=C(N)N)NC(=O)[C@@H](N)CCC(N)=O)[C@@H](C)O)C(=O)N[C@@H](Cc1ccc(O)cc1)C(=O)N1CCC[C@H]1C(=O)N[C@@H](CCC(=O)O)C(=O)N[C@@H](CC(N)=O)C(=O)NCC(=O)N1CCC[C@H]1C(=O)O (H-QRF[Dap]TGHFGGLYPENGP-OH) |

Target: T1, IgG receptor FcRn large subunit p51
Assay: Binding affinity to human FcRn at pH 6 by surface plasmon resonance assay
In short: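 Soluble human FcRn coupled to the dextran surface of a CM5 chip; peptide dilutions flowed over the chip. The equilibrium response at each dilution was plotted against concentration and fitted to a steady-state affinity model to give Kd.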

| Compound | Kd |
| --- | --- |
| CC(C)C[C@H](NC(=O)CNC(=O)CN(C)C(=O)[C@H](Cc1ccccc1)NC(=O)[C@H](Cc1cnc[nH]1)NC(=O)CNC(=O)[C@@H](NC(=O)[C@@H](NC(=O)[C@H](Cc1ccccc1)NC(=O)[C@H](CCCN=C(N)N)NC(=O)[C@@H](N)CCC(N)=O)C(C)(C)S)[C@@H](C)O)C(=O)N[C@@H](Cc1ccc(O)cc1)C(=O)N1CCC[C@H]1C(=O)N[C@@H](CS)C(=O)N[C@@H](CC(N)=O)C(=O)NCC(=O)N1CCC[C@H]1C(=O)O | 2 µM |
| CC(C)C[C@H](NC(=O)CNC(=O)CNC(=O)[C@H](Cc1ccccc1)NC(=O)[C@H](Cc1cnc[nH]1)NC(=O)CNC(=O)[C@@H](NC(=O)[C@H](CS)NC(=O)[C@H](Cc1ccccc1)NC(=O)[C@H](CCCNC(=N)N)NC(=O)[C@@H](N)CCC(N)=O)[C@@H](C)O)C(=O)N[C@@H](Cc1ccc(O)cc1)C(=O)N1CCC[C@H]1C(=O)N[C@@H](CS)C(=O)N[C@@H](CC(N)=O)C(N)=O | 6.1 µM |
| CC(C)C[C@H](NC(=O)CNC(=O)CNC(=O)[C@H](Cc1ccccc1)N(C)C(=O)[C@H](Cc1cnc[nH]1)NC(=O)CNC(=O)[C@@H](NC(=O)[C@@H](NC(=O)[C@H](Cc1ccccc1)NC(=O)[C@H](CCCN=C(N)N)NC(=O)[C@@H](N)CCC(N)=O)C(C)(C)S)[C@@H](C)O)C(=O)N[C@@H](Cc1ccc(O)cc1)C(=O)N1CCC[C@H]1C(=O)N[C@@H](CS)C(=O)N[C@@H](CC(N)=O)C(=O)NCC(=O)N1CCC[C@H]1C(=O)O | > 250 µM |

Continued, values first:

| Kd | Compound |
| --- | --- |
| > 250 µM | CC(C)C[C@H](NC(=O)CNC(=O)CNC(=O)[C@H](Cc1ccccc1)NC(=O)[C@H](Cc1cnc[nH]1)NC(=O)CNC(=O)[C@@H](NC(=O)[C@H](NC(=O)[C@H](Cc1ccccc1)NC(=O)[C@H](CCCNC(=N)N)NC(=O)[C@@H](N)CCC(N)=O)C(C)(C)S)[C@@H](C)O)C(=O)N[C@H](Cc1ccc(O)cc1)C(=O)N1CCC[C@H]1C(=O)N[C@H](CS)C(=O)N[C@@H](CC(N)=O)C(=O)NCC(=O)N1CCC[C@H]1C(=O)O |
| > 250 µM | CC(C)C[C@@H](NC(=O)CNC(=O)CNC(=O)[C@@H](Cc1ccccc1)NC(=O)[C@H](Cc1cnc[nH]1)NC(=O)CNC(=O)[C@@H](NC(=O)[C@H](NC(=O)[C@H](Cc1ccccc1)NC(=O)[C@H](CCCNC(=N)N)NC(=O)[C@@H](N)CCC(N)=O)C(C)(C)S)[C@@H](C)O)C(=O)N[C@@H](Cc1ccc(O)cc1)C(=O)N1CCC[C@H]1C(=O)N[C@H](CS)C(=O)N[C@@H](CC(N)=O)C(=O)NCC(=O)N1CCC[C@H]1C(=O)O |
| > 250 µM | CC(C)C[C@H](NC(=O)CNC(=O)CNC(=O)[C@@H](Cc1ccccc1)NC(=O)[C@H](Cc1cnc[nH]1)NC(=O)CNC(=O)[C@@H](NC(=O)[C@@H](NC(=O)[C@H](Cc1ccccc1)NC(=O)[C@H](CCCN=C(N)N)NC(=O)[C@@H](N)CCC(N)=O)C(C)(C)S)[C@@H](C)O)C(=O)N[C@@H](Cc1ccc(O)cc1)C(=O)N1CCC[C@H]1C(=O)N[C@@H](CS)C(=O)N[C@@H](CC(N)=O)C(=O)NCC(=O)N1CCC[C@H]1C(=O)O |
| 2.1 µM | CC(C)C[C@H](NC(=O)CNC(=O)CNC(=O)[C@H](Cc1ccccc1)NC(=O)[C@H](Cc1cnc[nH]1)NC(=O)CNC(=O)[C@@H](NC(=O)[C@H](CCS)NC(=O)[C@H](Cc1ccccc1)NC(=O)[C@H](CCCNC(=N)N)NC(=O)[C@@H](N)CCC(N)=O)[C@@H](C)O)C(=O)N[C@@H](Cc1ccc(O)cc1)C(=O)N1CCC[C@H]1C(=O)N[C@H](C(=O)N[C@@H](CC(N)=O)C(=O)NCC(=O)N1CCC[C@H]1C(=O)O)C(C)(C)S |
| > 250 µM | CC(C)C[C@H](NC(=O)CNC(=O)CNC(=O)[C@H](Cc1ccccc1)NC(=O)[C@H](Cc1cnc[nH]1)NC(=O)CNC(=O)[C@@H](NC(=O)[C@H](NC(=O)[C@H](Cc1ccccc1)NC(=O)[C@H](CCCNC(=N)N)NC(=O)[C@@H](N)CCC(N)=O)C(C)(C)S)[C@@H](C)O)C(=O)N[C@@H](Cc1ccc(O)cc1)C(=O)N1CCC[C@@H]1C(=O)N[C@H](CS)C(=O)N[C@@H](CC(N)=O)C(=O)NCC(=O)N1CCC[C@H]1C(=O)O |
| 92 µM | CC(C)C[C@H](NC(=O)CNC(=O)CNC(=O)[C@H](Cc1ccccc1)NC(=O)[C@H](Cc1cnc[nH]1)NC(=O)CNC(=O)[C@@H](NC(=O)[C@@H](NC(=O)[C@H](Cc1ccccc1)NC(=O)[C@H](CCCNC(=N)N)NC(=O)[C@@H](N)CCC(N)=O)C(C)(C)S)[C@@H](C)O)C(=O)N(C)[C@@H](Cc1ccc(O)cc1)C(=O)N1CCC[C@H]1C(=O)N[C@@H](CS)C(=O)N[C@@H](CC(N)=O)C(=O)NCC(=O)N1CCC[C@H]1C(=O)O |
